This is an account of results in ChEMBL document CHEMBL1139955, “C(4)-alkyl substituted furanyl cyclobutenediones as potent, orally bioavailable CXCR2 and CXCR1 receptor antagonists” (Bioorg Med Chem Lett, 2007).

Data set [1] has as its target T1, C-X-C chemokine receptor type 1 (Homo sapiens, UniProt P25024).
T1 sequence (P25024 whole entry): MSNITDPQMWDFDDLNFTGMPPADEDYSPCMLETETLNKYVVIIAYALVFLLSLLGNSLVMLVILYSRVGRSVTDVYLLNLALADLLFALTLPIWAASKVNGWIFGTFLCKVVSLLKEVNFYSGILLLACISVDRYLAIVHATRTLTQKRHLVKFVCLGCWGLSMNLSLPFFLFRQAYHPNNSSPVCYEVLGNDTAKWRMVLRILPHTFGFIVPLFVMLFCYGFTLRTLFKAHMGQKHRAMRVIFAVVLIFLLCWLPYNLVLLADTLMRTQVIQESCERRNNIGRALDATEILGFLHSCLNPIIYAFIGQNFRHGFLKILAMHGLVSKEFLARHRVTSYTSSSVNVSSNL
Briefly: Displacement of [125I]IL8 from human CXCR1 expressed in CHO cells by SPA. The class given is cell-based.

Data set [2] concerns the target T2, C-X-C chemokine receptor type 2 (Homo sapiens, UniProt P25025).
T2 sequence (P25025 whole entry): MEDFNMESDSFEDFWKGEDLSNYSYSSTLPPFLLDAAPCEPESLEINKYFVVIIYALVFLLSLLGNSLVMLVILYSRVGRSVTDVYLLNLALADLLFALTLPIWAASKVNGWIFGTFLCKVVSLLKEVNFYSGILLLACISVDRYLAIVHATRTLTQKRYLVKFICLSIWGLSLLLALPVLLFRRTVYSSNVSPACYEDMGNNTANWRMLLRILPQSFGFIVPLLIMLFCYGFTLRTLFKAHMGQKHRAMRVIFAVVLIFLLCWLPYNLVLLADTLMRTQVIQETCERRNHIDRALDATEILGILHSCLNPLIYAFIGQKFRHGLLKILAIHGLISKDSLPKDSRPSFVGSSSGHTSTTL
Briefly: Displacement of [125I]IL8 from human CXCR2 expressed in CHO cells by SPA. The class given is cell-based. (In general: Loss of bound radioactivity is the signal in a displacement assay; it reports binding, not function.)

The nature of data set [3]: AUC in rat at 10 mg/kg, po after 6 hrs. Format: ADME, organism-based. Also on record: time < 6 hr, dose 10 mg/kg, route oral. Conditions: plasma.
For a further data set, the species on record is Mus musculus. Briefly: Antiinflammatory activity against mouse model of cigarette smoke-induced neutrophilic inflammation. The class given is functional.
A short description of data set [4]: Cmax in monkey at 3 mg/kg, po after 48 hrs. Format: ADME, organism-based, Macaca mulatta. Also on record: dose 3 mg/kg, route oral. Conditions: rhesus monkey, in vivo.
Data set [5] in a line: AUC in mouse at 25 mg/kg, po after 7 hrs. The class given is ADME, organism-based. Also on record: time < 7 hr, dose 25 mg/kg, route oral. Conditions: plasma.
Data set [6] can be described thus: Cmax in dog at 2 mg/kg, po after 48 hrs. The class given is ADME, organism-based, Canis lupus familiaris. On the set-up: dose 2 mg/kg, route oral. Conditions: in vivo.
The species entered for another data set is Rattus norvegicus. Briefly: Antiinflammatory activity against rat model of lipopolysaccharide-induced pulmonary inflammation. Format: functional.
A short description of data set [7]: AUC in monkey at 3 mg/kg, po after 48 hrs. Format: ADME, organism-based, Macaca mulatta. On the set-up: time < 48 hr, dose 3 mg/kg, route oral. Conditions: rhesus monkey, plasma.
Data set [8] concerns Neutrophil. Briefly: Inhibition of IL8-induced migration of human neutrophils by chemotaxis assay. Format: functional, cell-based. The essentials:
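Human neutrophil migration stimulated with 3 nM IL-8; IC50 determined.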

Data set [9] is described as follows: AUC in dog at 2 mg/kg, po after 48 hrs. Format: ADME, organism-based, Canis lupus familiaris. On the set-up: time < 48 hr, dose 2 mg/kg, route oral. Conditions: plasma.
The nature of data set [10]: Cmax in mouse at 25 mg/kg, po after 7 hrs. The class given is ADME, organism-based. On the set-up: dose 25 mg/kg, route oral. Conditions: in vivo.
Data set [11] has as its system Neutrophil. Briefly: Inhibition of GROalpha-induced migration of human neutrophils by chemotaxis assay. Format: functional, cell-based. The essentials: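 Human neutrophil migration stimulated with 30 nM Gro-α; IC50 determined.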
Data set [12] in a line: Cmax in rat at 10 mg/kg, po after 6 hrs. The class given is ADME, organism-based. Conditions: in vivo. Also on record: dose 10 mg/kg, route oral.

pIC50, pKi: −log10 of the molar value.

For `CC[C@@H](Nc1c(Nc2cccc(C(=O)N(C)C)c2O)c(=O)c1=O)c1sccc1C`, the pKi in data set [1] was 6.91; in data set [2] it was 8.00.

`CC[C@@H](Nc1c(Nc2cccc(C(=O)N(C)C)c2O)c(=O)c1=O)c1cc(C)co1` displayed an AUC at 6 h in [3] of 32.6 µM·h. The pKi in data set [1] was 8.05; in data set [2], 8.40.

Consider `CCc1ccoc1[C@@H](CC)Nc1c(Nc2cccc(C(=O)N(C)C)c2O)c(=O)c1=O`, for which the pKi in [1] is 6.42; in data set [2], 7.60.

Compound `CCc1coc([C@@H](CC)Nc2c(Nc3cccc(C(=O)N(C)C)c3O)c(=O)c2=O)c1` yielded an AUC at 6 h in data set [3] of 17.4 µM·h. For the same compound, the figures for the pKi in data set [1] and in data set [2] were 8.15 and 9.00, respectively.

Turning to `CCCCc1coc([C@@H](CC)Nc2c(Nc3cccc(C(=O)N(C)C)c3O)c(=O)c2=O)c1`, the pKi in data set [1] was 7.47; in data set [2], 8.70.

With `CC[C@@H](Nc1c(Nc2cccc(C(=O)N(C)C)c2O)c(=O)c1=O)c1cc(CCCCN2CCOCC2)co1`, the figures for the pKi in [1] and in [2] were 7.85 and 8.05, respectively.

Turning to `CC[C@@H](Nc1c(Nc2cccc(C(=O)N(C)C)c2O)c(=O)c1=O)c1cc(C(C)C)co1`, the AUC at 6 h in data set [3] was determined as 5.4 µM·h. The ED50 turned out to be 1 mg/kg in the data set listed under Mus musculus and 0.9 mg/kg in the data set filed under Rattus norvegicus. The Cmax in [4] amounted to 0.38 µM; in data set [6], 5.3 µM; in [10] it was 4.6 µM; in data set [12], 3.8 µM. The same compound came in with an AUC at 7 h in [5] of 4.6 µM·h. In addition, the pIC50 in [1] is 8.14; in the data set on Neutrophil [8], 7.43; in data set [2], 8.89; in the data set with Neutrophil [11], 9.30. The pKi in data set [1] was 8.52; in [2], 9.00. Also, the AUC at 48 h in [7] was determined as 4.2 µM·h; in data set [9] it was 7.1 µM·h.

For `CCC(CC)c1coc([C@@H](CC)Nc2c(Nc3cccc(C(=O)N(C)C)c3O)c(=O)c2=O)c1`, the pKi in data set [1] was 7.52; in data set [2], 9.10.

`CC[C@@H](Nc1c(Nc2cccc(C(=O)N(C)C)c2O)c(=O)c1=O)c1cc(C2CCCC2)co1`: the pKi in [1] is 7.28; in [2], 8.52.

Take `CC[C@@H](Nc1c(Nc2cccc(C(=O)N(C)C)c2O)c(=O)c1=O)c1cc(C2CCCCC2)co1`: the results for the negative-log Ki (pKi) in [1] and in data set [2] were 6.55 and 8.40, respectively.

For `CC(C)c1coc([C@@H](C)Nc2c(Nc3cccc(C(=O)N(C)C)c3O)c(=O)c2=O)c1`, the pKi in data set [1] is 7.30; in data set [2], 8.70.

Turning to `CC(C)c1coc([C@H](Nc2c(Nc3cccc(C(=O)N(C)C)c3O)c(=O)c2=O)C(C)C)c1`, the pKi in data set [1] was 7.96; in [2] it was 8.40.

On to `CC(C)c1coc([C@H](Nc2c(Nc3cccc(C(=O)N(C)C)c3O)c(=O)c2=O)C2CC2)c1`, for which the values for the pKi in data set [1] and in [2] were 8.00 and 8.52, respectively.

In the case of `CC(C)c1coc([C@H](Nc2c(Nc3cccc(C(=O)N(C)C)c3O)c(=O)c2=O)C(C)(C)C)c1`, the negative logarithm of the Ki (pKi) in data set [1] was 7.85; in [2], 8.40.

With `CC[C@@H](Nc1c(Nc2cccc(C(=O)N(C)C)c2O)c(=O)c1=O)c1cc(C)cs1`, the pKi in data set [1] is 7.62; in data set [2] it was 8.30.

Take `CC[C@@H](Nc1c(Nc2cccc(C(=O)N(C)C)c2O)c(=O)c1=O)c1cc(C(C)(C)C)co1`: the results for the pKi in data set [1] and in [2] were 8.00 and 8.40, respectively.

On to `CCC(C)c1coc([C@@H](CC)Nc2c(Nc3cccc(C(=O)N(C)C)c3O)c(=O)c2=O)c1` (some centres undefined), for which the results for the pKi in data set [1] and in data set [2] were 8.12 and 9.22, respectively.

Take `CC[C@@H](Nc1c(Nc2cccc(C(=O)N(C)C)c2O)c(=O)c1=O)c1ccc(C)s1`: the pKi in data set [1] is 6.84; in [2] it was 8.30.

As to `CC(C)c1coc([C@H](Nc2c(Nc3cccc(C(=O)N(C)C)c3O)c(=O)c2=O)C(F)(F)F)c1`, the pKi in data set [1] was 7.80; in data set [2] it was 8.22.

Broadly, the pKi is the negative decadic logarithm of the Ki, by convention in mol/L. By AUC is commonly meant concentration integrated over time. By ED50 is commonly meant the dose that gives a 50% effect, or the effect in half of the subjects. A word on the Cmax: it is the highest concentration seen after dosing. Broadly, the pIC50 is the IC50 on a negative log10 scale, so that one unit is a factor of ten.
